Only some compounds are listed: those with a hit (about 2.1% of all), similar ones and a draw of the others.
ARNT-TACC3 inh = disrupts binding between human ARNT and TACC3. inhibition, % at 9.99 µM. AlphaScreen His-ARNT PAS-B/GST-TACC3 binding, luminescence; TACC3 fragment carries E629A point mutation. AID 623870. actives 0.66% (n = 390,000);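 active = mean inhibition of replicates at least 50% and at least half of replicates each reaching 50%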;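 note: 0% = complete ARNT plus TACC3 wells and 100% = ARNT alone without TACC3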
ERp5 inh = ERp5 (human) disulfide isomerase inhibition. Q15084. ERp5 insulin aggregation, absorbance 650 nm, 90 min. actives 0.05% (n = 350,000). inhibition, % at 9.99 µM;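 active = mean replicate inhibition above about 25%, with every replicate also reaching it, limit read from the data, passing the limit was not always enough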
FN deposition inh = fibronectin deposition inhibition; AH1F fibroblasts, Alexa488-fibronectin deposition fluorescence, overnight; inhibition, % at 12.6 µM; actives 0.086% (n = 350,000);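 active = mean inhibition across replicates of 30% or more, regardless of how many single replicates reach that level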;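 note: positive control wells lacked labelled fibronectin entirely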
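material = AH1F fibroblast monolayer depositing Alexa488-labelled fibronectin into matrix | amount = 10000 AH1F cells/well | buffer or medium = DMEM plus 2% serum, read in PBS | incubation = 1 h cell adhesion before compound, then overnight fibronectin incubation | detection = fluorescence at 485 nm excitation, 525 nm emission | evaluation = percent inhibition as loss of matrix-bound fibronectin fluorescence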
MLL AF4-AF9 inh = inhibitors of human MLL-AF4/AF9 interaction; P42568; actives 0.47% (n = 350,000); AlphaScreen, biotin-AF4 peptide binding to FLAG-AF9; inhibition, % at 10 µM; AID 651704;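 active = every replicate reaching a set inhibition limit, whatever the replicate mean, cut at about 25% in these data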;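 note: 0% = plate neutral control median and 100% = total signal loss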
FGF22 binding-1 = shifts melting point of recombinant human FGF22; Q9HCT0; recombinant FGF22 thermal shift, SYPRO orange fluorescence; percent of sucrose octasulfate shift, DMSO zero; activity (Tm shift, normalised), % at 9.99 µM; actives 1.5% (n = 340,000);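 active = mean Tm shift, scaled 0 neutral to 100 positive control, at about 1.3% or above, every replicate too, limit read from the data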
Target sequence (Q9HCT0 whole entry, looked up): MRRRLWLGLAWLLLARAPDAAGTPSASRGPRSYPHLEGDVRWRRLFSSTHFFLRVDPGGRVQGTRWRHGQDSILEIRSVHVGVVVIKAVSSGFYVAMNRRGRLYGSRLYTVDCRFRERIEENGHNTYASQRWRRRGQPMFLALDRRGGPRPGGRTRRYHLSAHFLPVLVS
PDI inh = PDI (human) enzyme inhibition; P07237; PDI insulin aggregation turbidity, A650, 90 min; inhibition, % at 10 µM; actives 0.052% (n = 350,000); AID 588391;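 active = mean inhibition across replicates of 30% or more, whatever share of single replicates reach that level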
Target sequence (P07237 whole entry, looked up): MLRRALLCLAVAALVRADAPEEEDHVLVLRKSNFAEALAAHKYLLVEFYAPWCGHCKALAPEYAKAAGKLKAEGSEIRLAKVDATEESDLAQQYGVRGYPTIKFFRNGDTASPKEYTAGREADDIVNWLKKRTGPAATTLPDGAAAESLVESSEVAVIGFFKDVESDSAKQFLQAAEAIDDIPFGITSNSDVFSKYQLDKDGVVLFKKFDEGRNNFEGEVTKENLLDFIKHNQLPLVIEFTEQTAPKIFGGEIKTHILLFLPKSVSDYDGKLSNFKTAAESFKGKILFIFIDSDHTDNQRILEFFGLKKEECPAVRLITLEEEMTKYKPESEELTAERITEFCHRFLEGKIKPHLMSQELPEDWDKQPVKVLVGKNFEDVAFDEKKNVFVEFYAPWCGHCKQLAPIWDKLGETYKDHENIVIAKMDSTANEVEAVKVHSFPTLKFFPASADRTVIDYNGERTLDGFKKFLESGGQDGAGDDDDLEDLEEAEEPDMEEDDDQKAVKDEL
FGF22 binding-2 = FGF22 (human) binding in thermal shift; shares compounds with FGF22 binding-1; recombinant FGF22 thermal shift, SYPRO orange fluorescence; thermal shift activity, °C (ΔTm) at 38 µM; actives 2% (n = 1,000);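 active = fitted rise in melting shift crosses a set limit at or below the top valid dose tested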
FGF22 TSA = FGF22 (human) binding by thermal shift. shares compounds with FGF22 binding-1. Thermal shift assay, SYPRO orange, melting temperature shift. Tm shift (activity), % at 38 µM. 50 tested, under 10 active. AID 743017;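 active = compounds whose fitted dose curve of melting temperature shift rises past a set threshold within the tested doses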
TSA no protein = compound-only SYPRO artifact for FGF22 binders; shares compounds with FGF22 binding-1; compound-only SYPRO orange thermal shift counter-screen, no protein; AC50, µM (titrated, usually from 38 µM); actives 2% (n = 1,000);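 active = rising signal whose fitted curve reaches the 0.54 level within the top valid dose, showing a melting point, actives reach about 13 µM in these data; inactive = the rest, including activity in the opposite direction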; note: value is where the raw curve crosses a fixed level and not half-maximal
* hit, by the source's call; [ ] = dose if it differs, or a comment.

Results for CCC(=O)N(NC1=NS(=O)(=O)c2ccccc21)S(=O)(=O)c1ccc(C)cc1 ?
ARNT-TACC3 inh: 1; ERp5 inh: -1; FN deposition inh: -3; MLL AF4-AF9 inh: -3; FGF22 binding-1: 1.7*; PDI inh: -1; FGF22 binding-2: -0.002; TSA no protein: inactive

Results for COc1cccc(NC(=O)N(C)C[C@H]2Oc3cc(-c4ccccc4F)ccc3S(=O)(=O)N([C@@H](C)CO)C[C@H]2C)c1 ?
ARNT-TACC3 inh: 2; ERp5 inh: 4; FN deposition inh: 5; MLL AF4-AF9 inh: 1; FGF22 binding-1: 2.8*; FGF22 binding-2: 0.2[42 µM]; TSA no protein: inactive

What do the screens show for `C[C@@H]1CN([C@@H](C)CO)C(=O)c2cccc(N(C)C)c2O[C@H]1CN(C)Cc1ccc(C(=O)O)cc1`?
ARNT-TACC3 inh: -9; ERp5 inh: 2; FN deposition inh: 11; MLL AF4-AF9 inh: -2; FGF22 binding-1: 2.7*; FGF22 binding-2: 0.16[42 µM]; TSA no protein: inactive

What do the screens show for `COCCN1CCN(Cc2nc(Cc3ccc(OC)c(OC)c3)no2)CC1`?
ARNT-TACC3 inh: -5; ERp5 inh: -10; FN deposition inh: 4; MLL AF4-AF9 inh: 0; FGF22 binding-1: 8.0*; PDI inh: -6; FGF22 binding-2: 0.052; TSA no protein: inactive

What do the screens show for `CC(=O)c1ccc(NC(=O)Nc2cccnc2)cc1`?
ARNT-TACC3 inh: -8; ERp5 inh: 5; FN deposition inh: 4; MLL AF4-AF9 inh: 0; FGF22 binding-1: 1.4*; PDI inh: 7; FGF22 binding-2: -0.013; FGF22 TSA: 1; TSA no protein: inactive

What do the screens show for `C[C@@H]1CN([C@@H](C)CO)C(=O)c2cccc(NC(=O)C3CC3)c2O[C@H]1CN(C)Cc1ccncc1`?
ARNT-TACC3 inh: 0; ERp5 inh: -6; MLL AF4-AF9 inh: -7; FGF22 binding-1: 1.2*; FGF22 binding-2: 0.096; TSA no protein: inactive

Results for COc1cccc(NC(=O)N(C)C[C@H]2Oc3cc(-c4ccccc4F)ccc3S(=O)(=O)N([C@H](C)CO)C[C@@H]2C)c1 ?
ARNT-TACC3 inh: 1; ERp5 inh: 0; FN deposition inh: 18; MLL AF4-AF9 inh: 1; FGF22 binding-1: 1.4*; FGF22 binding-2: -0.052[42 µM]; TSA no protein: inactive

Results for CN(C)/C=C/C(=O)c1cnc(-c2ccc(Cl)cc2)s1 ?
ERp5 inh: -7; FN deposition inh: 6; MLL AF4-AF9 inh: -2; FGF22 binding-1: 0; PDI inh: -3

What do the screens show for `COc1ccc(S(=O)(=O)Nc2ccc3c(c2)C(=O)N([C@H](C)CO)C[C@@H](C)[C@@H](CN(C)C(=O)Nc2ccc(C(F)(F)F)cc2)OCCCC[C@@H](C)O3)cc1`?
ARNT-TACC3 inh: 7; ERp5 inh: -1; FN deposition inh: -7; MLL AF4-AF9 inh: -5

Results for O=C(O)c1cc(-c2ccco2)nn1-c1ccc(Cl)cc1 ?
ARNT-TACC3 inh: -3; ERp5 inh: -2; FN deposition inh: -7; MLL AF4-AF9 inh: 2; FGF22 binding-1: 0; PDI inh: 2

Results for CCO[C@H]1OC(C(=O)N2CCOCC2)=C[C@@H](C2CCCCC2)[C@@H]1CCCO ?
ARNT-TACC3 inh: 7; ERp5 inh: 4; MLL AF4-AF9 inh: -2; FGF22 binding-1: 0

How did C[C@H]1CN([C@@H](C)CO)C(=O)c2cc(NS(=O)(=O)c3ccc(Cl)cc3)ccc2O[C@@H]1CN(C)C(=O)Nc1ccc2c(c1)OCO2 do in these assays?
ARNT-TACC3 inh: -8; ERp5 inh: 2; FN deposition inh: 1; MLL AF4-AF9 inh: 0; FGF22 binding-1: 2.5*; FGF22 binding-2: 0.11[42 µM]; TSA no protein: inactive

Results for CN(C)C(=O)C[C@@H]1CC[C@H]2[C@@H](COc3ccc(NC(=O)C4CCCC4)cc3C(=O)N2C)O1 ?
ERp5 inh: 10; FN deposition inh: -6; MLL AF4-AF9 inh: -1

What do the screens show for `COc1ccc(NC(=O)N(C)C[C@H]2OCCCC[C@H](C)Oc3ccc(NC(=O)C4CCCCC4)cc3C(=O)N([C@@H](C)CO)C[C@H]2C)cc1`?
ARNT-TACC3 inh: 1; ERp5 inh: -7; MLL AF4-AF9 inh: 0; FGF22 binding-1: 0

Results for CCCS(=O)(=O)NC(=O)C1(C)CCCN(C(=O)c2ccccc2Br)C1 (stereo not given) ?
ERp5 inh: 4; FN deposition inh: 2; MLL AF4-AF9 inh: 0; FGF22 binding-1: 0; PDI inh: 7

How did CC(C)N(C[C@H]1[C@H](c2ccccc2)[C@@H](CO)N1S(C)(=O)=O)C(=O)CN(C)C do in these assays?
ARNT-TACC3 inh: -5; ERp5 inh: 5; FN deposition inh: 9; MLL AF4-AF9 inh: -2; FGF22 binding-1: 1.2*; FGF22 binding-2: 0.088; TSA no protein: inactive

What do the screens show for `O=[N+]([O-])c1ccc(CSc2nc3ccccc3[nH]2)cc1`?
ARNT-TACC3 inh: 2; ERp5 inh: 4; FN deposition inh: -11; MLL AF4-AF9 inh: 6; FGF22 binding-1: 0; PDI inh: 15

How did CC(=O)Nc1ccc(NC(=O)Nc2ccccc2)cc1 do in these assays?
ARNT-TACC3 inh: 1; ERp5 inh: -1; FN deposition inh: 0; MLL AF4-AF9 inh: 0; FGF22 binding-1: 1.8*; PDI inh: -1; FGF22 binding-2: 0.19; FGF22 TSA: 0; TSA no protein: inactive

Results for S=C(NCCN1CCOCC1)Nc1ccc(-c2nc3ccccc3[nH]2)cc1 ?
ARNT-TACC3 inh: 5; ERp5 inh: -6; FN deposition inh: -2; MLL AF4-AF9 inh: 0; FGF22 binding-1: 2.2*; PDI inh: 8; FGF22 binding-2: -0.28; TSA no protein: inactive

Results for CCC(C)NC(=S)Nc1ccc2nc(N3CCN(CC)CC3)cc(C)c2c1 (stereo not given) ?
ARNT-TACC3 inh: 8; ERp5 inh: 2; FN deposition inh: 13; MLL AF4-AF9 inh: 11; FGF22 binding-1: 0; PDI inh: -12

How did OC[C@H]1[C@@H](c2ccc(-c3cccnc3)cc2)[C@H]2CN(Cc3ccccn3)CCCCN21 do in these assays?
ARNT-TACC3 inh: 6; ERp5 inh: 0; FN deposition inh: -9; MLL AF4-AF9 inh: -7; FGF22 binding-1: 1.7*; FGF22 binding-2: -0.064; TSA no protein: inactive
